Results as given in ChEMBL document CHEMBL5724801, “EUbOPEN Chemogenomics Library - Multiplex” (2024).
“And” between values parts separate entries of the source, which are not always exact repeats. Identical values can stand only once.

Tested on: Fibroblast
Test: Multiplex assay against human fibroblast
Assay type: toxicity, cell-based
Outline: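 Live cells were stained at seeding with Hoechst33342, BioTracker Green Microtubule Cytoskeleton Dye, MitoTracker Red and Annexin V Alexa Fluor 680. Following compound addition, they were imaged on a CQ1 microscope at 37°C and 5% CO2 and gated by CellPathfinder machine learning into Hoechst high-intensity objects or normal cells, with normal cells split into healthy, pyknosed or fragmented nuclei and pyknosed cells into mitotic or apoptotic. Tubulin, mitochondrial-mass and membrane-permeability phenotypes are per cents of healthy-nucleus cells.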

[1] = 12 h, 1 µM, compound concentration 1 uM
[2] = 12 h, 10 µM, compound concentration 10 uM
[3] = 24 h, 1 µM, compound concentration 1 uM
[4] = 24 h, 10 µM, compound concentration 10 uM
[5] = 48 h, 1 µM, compound concentration 1 uM
[6] = 48 h, 10 µM, compound concentration 10 uM

Cc1c(CC(=O)O)c2cccnc2n1Cc1ccc(S(C)(=O)=O)cc1C(F)(F)F [FEVIPIPRANT]
Population Apoptotic (%) [1]: 44% and 25%
Population Fragmented Nuclei (%) [1]: 22% and 33%
Population Healthy Nuclei (%) [1]: 60% and 48%
Population Hoechst High Intensity Objects (%) [1]: 3%
Population Mitochondria Different-Phenotype (%) [1]: 3% and 12%
Population Mitotic Cells (%) [1]: 55% and 74%
Population Normal (%) [1]: 96%
Population Pyknosed Nuclei (%) [1]: 18% and 17%
Population Tubulin-Different-Phenotype (%) [1]: 20% and 56%
Total Cell Count [1]: 156
Population Apoptotic (%) [2]: 34% and 22%
Population Fragmented Nuclei (%) [2]: 10% and 21%
Population Healthy Nuclei (%) [2]: 71% and 54%
Population Hoechst High Intensity Objects (%) [2]: 3% and 5%
Population Membrane Permeable-Phenotype (%) [2]: 1% and 9%
Population Mitochondria Different-Phenotype (%) [2]: 4% and 6%
Population Mitotic Cells (%) [2]: 65% and 77%
Population Normal (%) [2]: 96% and 94%
Population Pyknosed Nuclei (%) [2]: 17% and 23%
Population Tubulin-Different-Phenotype (%) [2]: 25% and 55%
Total Cell Count [2]: 132 and 139
Population Apoptotic (%) [3]: 55% and 52%
Population Fragmented Nuclei (%) [3]: 14% and 35%
Population Healthy Nuclei (%) [3]: 66% and 47%
Population Hoechst High Intensity Objects (%) [3]: 3%
Population Membrane Permeable-Phenotype (%) [3]: 1% and 4%
Population Mitochondria Different-Phenotype (%) [3]: 5% and 8%
Population Mitotic Cells (%) [3]: 44% and 48%
Population Normal (%) [3]: 96%
Population Pyknosed Nuclei (%) [3]: 19% and 17%
Population Tubulin-Different-Phenotype (%) [3]: 23% and 50%
Total Cell Count [3]: 156 and 150
Population Apoptotic (%) [4]: 57% and 31%
Population Fragmented Nuclei (%) [4]: 16% and 22%
Population Healthy Nuclei (%) [4]: 67% and 55%
Population Hoechst High Intensity Objects (%) [4]: 1% and 7%
Population Membrane Permeable-Phenotype (%) [4]: 1% and 5%
Population Mitochondria Different-Phenotype (%) [4]: 2% and 5%
Population Mitotic Cells (%) [4]: 42% and 68%
Population Normal (%) [4]: 98% and 92%
Population Pyknosed Nuclei (%) [4]: 16% and 21%
Population Tubulin-Different-Phenotype (%) [4]: 24% and 52%
Total Cell Count [4]: 130 and 146
Population Apoptotic (%) [5]: 65% and 63%
Population Fragmented Nuclei (%) [5]: 16% and 39%
Population Healthy Nuclei (%) [5]: 67% and 47%
Population Hoechst High Intensity Objects (%) [5]: 5% and 6%
Population Membrane Permeable-Phenotype (%) [5]: 0% and 4%
Population Mitochondria Different-Phenotype (%) [5]: 4% and 8%
Population Mitotic Cells (%) [5]: 35% and 36%
Population Normal (%) [5]: 94% and 93%
Population Pyknosed Nuclei (%) [5]: 16% and 12%
Population Tubulin-Different-Phenotype (%) [5]: 16% and 47%
Total Cell Count [5]: 132 and 157
Population Apoptotic (%) [6]: 73% and 58%
Population Fragmented Nuclei (%) [6]: 22% and 32%
Population Healthy Nuclei (%) [6]: 62% and 53%
Population Hoechst High Intensity Objects (%) [6]: 2%
Population Membrane Permeable-Phenotype (%) [6]: 0% and 3%
Population Mitochondria Different-Phenotype (%) [6]: 3% and 2%
Population Mitotic Cells (%) [6]: 26% and 41%
Population Normal (%) [6]: 97%
Population Pyknosed Nuclei (%) [6]: 14%
Population Tubulin-Different-Phenotype (%) [6]: 29% and 52%
Total Cell Count [6]: 132 and 171

O=C1CSC(=O)N1C(CCc1ccncc1)COc1ccc(-c2cccc([N+](=O)[O-])c2)cc1 (centres undefined)
Population Apoptotic (%) [1]: 15.94% and 18.18%
Population Fragmented Nuclei (%) [1]: 10.47% and 7.01%
Population Healthy Nuclei (%) [1]: 49.42% and 67.29%
Population Hoechst High Intensity Objects (%) [1]: 0%
Population Membrane Permeable-Phenotype (%) [1]: 7.06% and 9.03%
Population Mitochondria Different-Phenotype (%) [1]: 17.65% and 14.58%
Population Mitotic Cells (%) [1]: 84.06% and 81.82%
Population Normal (%) [1]: 100%
Population Pyknosed Nuclei (%) [1]: 40.12% and 25.7%
Population Tubulin-Different-Phenotype (%) [1]: 45.88% and 47.22%
Total Cell Count [1]: 172 and 214
Population Apoptotic (%) [2]: 20.34% and 45%
Population Fragmented Nuclei (%) [2]: 16.2% and 9.55%
Population Healthy Nuclei (%) [2]: 42.25% and 60.3%
Population Hoechst High Intensity Objects (%) [2]: 0%
Population Membrane Permeable-Phenotype (%) [2]: 16.67% and 33.33%
Population Mitochondria Different-Phenotype (%) [2]: 43.33% and 52.5%
Population Mitotic Cells (%) [2]: 79.66% and 55%
Population Normal (%) [2]: 100%
Population Pyknosed Nuclei (%) [2]: 41.55% and 30.15%
Population Tubulin-Different-Phenotype (%) [2]: 71.67% and 99.17%
Total Cell Count [2]: 142 and 199
Population Apoptotic (%) [3]: 12.82% and 22.22%
Population Fragmented Nuclei (%) [3]: 15.38% and 8.89%
Population Healthy Nuclei (%) [3]: 63.19% and 75.11%
Population Hoechst High Intensity Objects (%) [3]: 0%
Population Membrane Permeable-Phenotype (%) [3]: 5.22% and 7.69%
Population Mitochondria Different-Phenotype (%) [3]: 13.04% and 14.79%
Population Mitotic Cells (%) [3]: 87.18% and 77.78%
Population Normal (%) [3]: 100%
Population Pyknosed Nuclei (%) [3]: 21.43% and 16%
Population Tubulin-Different-Phenotype (%) [3]: 32.17% and 39.05%
Total Cell Count [3]: 182 and 225
Population Apoptotic (%) [4]: 30.56% and 30.23%
Population Fragmented Nuclei (%) [4]: 18.75% and 10.08%
Population Healthy Nuclei (%) [4]: 56.25% and 71.85%
Population Hoechst High Intensity Objects (%) [4]: 0%
Population Membrane Permeable-Phenotype (%) [4]: 9.88% and 12.87%
Population Mitochondria Different-Phenotype (%) [4]: 43.21% and 52.05%
Population Mitotic Cells (%) [4]: 69.44% and 69.77%
Population Normal (%) [4]: 100%
Population Pyknosed Nuclei (%) [4]: 25% and 18.07%
Population Tubulin-Different-Phenotype (%) [4]: 86.42% and 97.08%
Total Cell Count [4]: 144 and 238
Population Apoptotic (%) [5]: 21.43% and 21.21%
Population Fragmented Nuclei (%) [5]: 11.27% and 8.23%
Population Healthy Nuclei (%) [5]: 81.86% and 77.49%
Population Hoechst High Intensity Objects (%) [5]: 0%
Population Membrane Permeable-Phenotype (%) [5]: 1.2% and 3.91%
Population Mitochondria Different-Phenotype (%) [5]: 16.17% and 5.59%
Population Mitotic Cells (%) [5]: 78.57% and 78.79%
Population Normal (%) [5]: 100%
Population Pyknosed Nuclei (%) [5]: 6.86% and 14.29%
Population Tubulin-Different-Phenotype (%) [5]: 25.75% and 37.99%
Total Cell Count [5]: 204 and 231
Population Fragmented Nuclei (%) [6]: 15.87% and 12.5%
Population Healthy Nuclei (%) [6]: 73.02% and 80.83%
Population Hoechst High Intensity Objects (%) [6]: 0%
Population Membrane Permeable-Phenotype (%) [6]: 13.04% and 19.07%
Population Mitochondria Different-Phenotype (%) [6]: 35.51% and 19.59%
Population Mitotic Cells (%) [6]: 61.9% and 87.5%
Population Normal (%) [6]: 100%
Population Pyknosed Nuclei (%) [6]: 11.11% and 6.67%
Population Tubulin-Different-Phenotype (%) [6]: 84.06% and 98.45%
Total Cell Count [6]: 189 and 240

Cc1[nH]nc2ccc(-c3cncc(OCC(N)Cc4c[nH]c5ccccc45)c3)cc12 (centres undefined)
Population Apoptotic (%) [1]: 18.11% and 24.66%
Population Fragmented Nuclei (%) [1]: 16.11% and 10.36%
Population Healthy Nuclei (%) [1]: 41.28% and 56.76%
Population Hoechst High Intensity Objects (%) [1]: 0%
Population Membrane Permeable-Phenotype (%) [1]: 3.25% and 3.97%
Population Mitochondria Different-Phenotype (%) [1]: 17.07% and 15.08%
Population Mitotic Cells (%) [1]: 81.89% and 75.34%
Population Normal (%) [1]: 100%
Population Pyknosed Nuclei (%) [1]: 42.62% and 32.88%
Population Tubulin-Different-Phenotype (%) [1]: 23.58% and 29.37%
Total Cell Count [1]: 298 and 222
Population Apoptotic (%) [2]: 73.46% and 80.82%
Population Fragmented Nuclei (%) [2]: 20.65% and 12.77%
Population Healthy Nuclei (%) [2]: 11.29% and 2.66%
Population Hoechst High Intensity Objects (%) [2]: 0% and 0.27%
Population Membrane Permeable-Phenotype (%) [2]: 2.86% and 10%
Population Mitochondria Different-Phenotype (%) [2]: 5.71% and 10%
Population Mitotic Cells (%) [2]: 26.54% and 19.18%
Population Normal (%) [2]: 100% and 99.73%
Population Pyknosed Nuclei (%) [2]: 68.06% and 84.57%
Population Tubulin-Different-Phenotype (%) [2]: 22.86% and 10%
Total Cell Count [2]: 310 and 377
Population Apoptotic (%) [3]: 27.83% and 30.77%
Population Fragmented Nuclei (%) [3]: 13.42% and 3.92%
Population Healthy Nuclei (%) [3]: 47.99% and 64.22%
Population Hoechst High Intensity Objects (%) [3]: 0%
Population Membrane Permeable-Phenotype (%) [3]: 0.7% and 2.29%
Population Mitochondria Different-Phenotype (%) [3]: 10.49% and 14.5%
Population Mitotic Cells (%) [3]: 72.17% and 69.23%
Population Normal (%) [3]: 100%
Population Pyknosed Nuclei (%) [3]: 38.59% and 31.86%
Population Tubulin-Different-Phenotype (%) [3]: 18.88% and 22.14%
Total Cell Count [3]: 298 and 204
Population Apoptotic (%) [4]: 65.94% and 93.38%
Population Fragmented Nuclei (%) [4]: 25.98% and 13.12%
Population Healthy Nuclei (%) [4]: 19.69% and 18.55%
Population Hoechst High Intensity Objects (%) [4]: 0%
Population Membrane Permeable-Phenotype (%) [4]: 10% and 14.63%
Population Mitochondria Different-Phenotype (%) [4]: 6% and 7.32%
Population Normal (%) [4]: 100%
Population Pyknosed Nuclei (%) [4]: 54.33% and 68.33%
Population Tubulin-Different-Phenotype (%) [4]: 24% and 48.78%
Total Cell Count [4]: 254 and 221
Population Apoptotic (%) [5]: 32.98% and 38.18%
Population Fragmented Nuclei (%) [5]: 11.28% and 7.22%
Population Healthy Nuclei (%) [5]: 53.38% and 64.43%
Population Hoechst High Intensity Objects (%) [5]: 0%
Population Membrane Permeable-Phenotype (%) [5]: 0% and 3.2%
Population Mitochondria Different-Phenotype (%) [5]: 17.61% and 10.4%
Population Mitotic Cells (%) [5]: 67.02% and 61.82%
Population Normal (%) [5]: 100%
Population Pyknosed Nuclei (%) [5]: 35.34% and 28.35%
Population Tubulin-Different-Phenotype (%) [5]: 13.38% and 9.6%
Total Cell Count [5]: 266 and 194
Population Apoptotic (%) [6]: 40.43% and 95.45%
Population Fragmented Nuclei (%) [6]: 31.02% and 56.65%
Population Healthy Nuclei (%) [6]: 47.22% and 30.64%
Population Hoechst High Intensity Objects (%) [6]: 0%
Population Membrane Permeable-Phenotype (%) [6]: 5.88% and 11.32%
Population Mitochondria Different-Phenotype (%) [6]: 31.37% and 37.74%
Population Normal (%) [6]: 100%
Population Pyknosed Nuclei (%) [6]: 21.76% and 12.72%
Population Tubulin-Different-Phenotype (%) [6]: 35.29% and 66.04%
Total Cell Count [6]: 216 and 173
